Results from different studies.
Lines come from different studies, so protocols differ.
Target: Death-associated protein kinase 3 (DAPK3, Homo sapiens, UniProt O43293)

| SMILES | assay | setting | endpoint | result |
| --- | --- | --- | --- | --- |
| Cn1cc(-c2cc(F)cc(N3CCn4c(cc5c4CCCC5)C3=O)c2CO)cc(Nc2ccc(N3CCN(C4COC4)CC3)cn2)c1=O | enzyme activity, inhibitor | 0.1 µM | inhibition | 3% |
| COc1ncccc1-c1cnn2ccc(N3CCN(C(=O)OC(C)C)CC3)nc12 | binding, competition with immobilised ligand | 1 µM | remaining binding | 98% |
| CC(C)(C)c1cc(C=C(C#N)C#N)cc(Br)c1O | enzyme activity, inhibitor | 0.5 µM | remaining activity | 96.4% |
| Nc1ncc(-c2nc(N3CCOCC3)nc(N3CCOCC3)n2)c(C(F)F)n1 | binding, competition with immobilised ligand | 10 µM | remaining binding | 80% |
| Cn1cncc1[C@](O)(COc1ccc(C#N)cc1-c1ccc(OC(F)(F)F)cc1)c1ccc(C#N)cc1 | cell-free assay, competition with immobilised ligand | 1 µM | remaining binding | 88% |
| Cn1cc(-c2cccc(N3CCc4c(sc5c4CC(C)(C)C5)C3=O)c2CO)cc(Nc2ccncn2)c1=O | enzyme activity, inhibitor | 1 µM | inhibition | -6% |
| O=c1[nH]c2ccccc2n1C1CCN(Cc2ccc(-c3[nH]c4cc5ncnc5cc4nc3-c3ccccc3)cc2)CC1 | cell-free assay | 0.5 µM | remaining signal | 106% |
| Cc1nn(C)cc1-c1nc2c(N3CCN(Cc4ccc(Cl)cc4)CC3)c(Cl)cnc2[nH]1 | binding, competition with immobilised ligand | 1 µM | remaining binding | 84% |
